Laboratory results published in ChEMBL document CHEMBL1139132, “N-caffeoylphenalkylamide derivatives as bacterial efflux pump inhibitors” (2007).
In brackets after ≈: the same amount, converted by molar mass.

Tests used:
Format in all cases: functional
Staphylococcus aureus [1] = experiment: Inhibition of NorA pump in fluoroquinolone-resistant Staphylococcus aureus SA1199B assessed as drug level causing 2-fold reduction of Norfloxacin MIC
In short: (§1)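 SA-1199B, which overexpresses NorA, tested by dilution MIC. Norfloxacin MIC measured with and without added test agent. Potentiation expressed as the fold reduction of the norfloxacin MIC relative to norfloxacin alone, at the stated agent concentration.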

Staphylococcus aureus [2] = experiment: Inhibition of NorA pump in fluoroquinolone-resistant Staphylococcus aureus SA1199B assessed as drug level causing 8-fold reduction of Norfloxacin MIC; in short: as §1
Staphylococcus aureus [3] = experiment: Antimicrobial activity against fluoroquinolone-resistant Staphylococcus aureus SA1199B
In short: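 S. aureus SA-1199B, which overexpresses the NorA MDR efflux pump. MIC determined by the standard dilution method for aerobically growing bacteria.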

Staphylococcus aureus [4] = experiment: Inhibition of NorA pump in fluoroquinolone-resistant Staphylococcus aureus SA1199B assessed as drug level causing reduction of Norfloxacin MIC; in short: as §1
Staphylococcus aureus [5] = experiment: Inhibition of NorA pump in fluoroquinolone-resistant Staphylococcus aureus SA1199B assessed as drug level causing 4-fold reduction of Norfloxacin MIC; in short: as §1
Staphylococcus aureus [6] = experiment: Inhibition of NorA pump in fluoroquinolone-resistant Staphylococcus aureus SA1199B assessed as drug level causing 16-fold reduction of Norfloxacin MIC; in short: as §1

With COc1ccc(/C=C/C(=O)NCCc2ccc(OC)c(OC)c2)cc1OC the Activity (Staphylococcus aureus [1]) was 54 µM and the Activity (Staphylococcus aureus [2]) was 162 µM.

COc1ccc(/C=C/C(=O)NCCc2cc(O)c(O)c(O)c2)cc1OC gave an MIC (Staphylococcus aureus [3]) of 356 µM (≈ 128 µg/mL) and an Activity (Staphylococcus aureus [4]) of 56 µM.

O=C(/C=C/c1ccccc1)NCCc1ccc(O)c(O)c1 gave an Activity (Staphylococcus aureus [5]) of 70 µM, an MIC (Staphylococcus aureus [3]) of over 452 µM and an Activity (Staphylococcus aureus [6]) of 353 µM.

Molecule COc1ccc(/C=C/C(=O)NCCc2ccccc2)cc1OC has an Activity (Staphylococcus aureus [5]) of 322 µM.

With COc1cc(/C=C/C(=O)NCCc2ccc(O)c(O)c2)cc(OC)c1OC the Activity (Staphylococcus aureus [5]) was 268 µM.

COC(=O)[C@H]1[C@H]2C[C@@H]3c4[nH]c5cc(OC)ccc5c4CCN3C[C@H]2C[C@@H](OC(=O)c2cc(OC)c(OC)c(OC)c2)[C@@H]1OC [RESERPINE] showed an MIC (Staphylococcus aureus [2]; Staphylococcus aureus, SA1199B) of 33 µM (≈ 20.1 µg/mL).

For COc1ccc(/C=C/C(=O)NCCc2ccc(O)c(O)c2)cc1OC, the Activity (Staphylococcus aureus [2]) was 292 µM and the Activity (Staphylococcus aureus [5]) was 146 µM.

COc1ccc(CCC(=O)NCCc2ccc(O)c(O)c2)cc1OC showed an Activity (Staphylococcus aureus [4]) of 290 µM.

CCn1cc(C(=O)O)c(=O)c2cc(F)c(N3CCNCC3)cc21 [NORFLOXACIN] gave an MIC (Staphylococcus aureus [3]) of 100 µM (≈ 31.9 µg/mL).

Work on O=C(/C=C/c1ccc(O)c(O)c1)NCCc1ccc(O)c(O)c1 yielded an Activity (Staphylococcus aureus [2]) of 317 µM, an Activity (Staphylococcus aureus [5]) of 63 µM and an MIC (Staphylococcus aureus [3]) of at least 406 µM.

For COc1ccc(/C=C/C(=O)NCCc2c[nH]c3ccccc23)cc1OC, the Activity (Staphylococcus aureus [2]) was 57 µM, the Activity (Staphylococcus aureus [5]) was 29 µM and the MIC (Staphylococcus aureus [3]) was over 366 µM. For the same molecule, the Activity (Staphylococcus aureus [6]) was 286 µM.
